# pEC50, pIC50: −log10 of the molar value. Active and inactive are the calls of the source. No cut-off for these calls is given here.
# Columns and labels:
# Hepatitis C virus = test: Antiviral activity against Hepatitis C virus infected in human HUH7 cells by replicon assay; format: functional, organism-based, Hepacivirus hominis; conditions: Huh-7
# Procedure, shortened: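 Subgenomic HCV RNA replicon in HUH-7 cells, adapted from the Bartenschlager procedure, run in 10% fetal calf serum unless otherwise stated. EC50 is the mean of at least two experiments.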
# [1] = Inhibition of HCV NS5B Cdelta21 in presence of heterogenic template RNA; design: species or system Hepacivirus hominis
# Procedure, shortened: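 Purified NS5B enzyme (C-terminal 21-residue deletion) assayed with heterogenic template RNA. IC50 is the mean of at least two experiments.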
# [2] = Fraction unbound in human plasma; format: ADME, cell-free
# [3] = Intrinsic clearance in rat liver microsomes in presence of NADPH; format: ADME, Microsome
# Procedure, shortened: (§1)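 Incubated with liver microsomes (rat, dog, rhesus or human) in the presence of NADPH. Intrinsic clearance is expressed in ml/min/kg.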
# [4] = Intrinsic clearance in human liver microsomes in presence of NADPH; format: ADME, Microsome; procedure, shortened: as §1
# [5] = Plasma clearance in dog; format: ADME, organism-based, Canis lupus familiaris
# Procedure, shortened: (§2)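 Given as HCl or trifluoroacetate salts, intravenously (vehicle 20% DMSO/60% PEG400/20% H2O) and orally (vehicle PEG400); n = 3. AUC reported with the dose in mpk; oral bioavailability and plasma clearance are derived from these dosings.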
# [6] = Ratio of drug level from liver to plasma in po dosed rat after 6 hrs; format: ADME, organism-based
# Procedure, shortened: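 Rats dosed orally; compound concentrations in liver and plasma measured 6 h after administration and expressed as a liver/plasma ratio.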
# [7] = Oral bioavailability in rat; format: ADME, organism-based; conditions: in vivo; procedure, shortened: as §2
# [8] = Plasma clearance in rat; format: ADME, organism-based; procedure, shortened: as §2
# [9] = AUC in dog; format: ADME, organism-based, Canis lupus familiaris; conditions: plasma; procedure, shortened: as §2
# [10] = Intrinsic clearance in dog liver microsomes in presence of NADPH; format: ADME, Canis lupus familiaris, Microsome; procedure, shortened: as §1
# [11] = Fraction unbound in rat plasma; format: ADME, cell-free
# [12] = AUC in rat; format: ADME, organism-based; conditions: plasma; procedure, shortened: as §2
# [13] = Intrinsic clearance in rhesus monkey liver microsomes in presence of NADPH; format: ADME, Macaca mulatta, Microsome; procedure, shortened: as §1
# [14] = Oral bioavailability in dog; format: ADME, organism-based, Canis lupus familiaris; conditions: in vivo; procedure, shortened: as §2
# [15] = Fraction unbound in dog plasma; format: ADME, cell-free, Canis lupus familiaris
# [16] = Plasma clearance in rhesus monkey; format: ADME, organism-based, Macaca mulatta; procedure, shortened: as §2
# Canis familiaris = test: Cardiotoxicity in anesthetized dogs assessed as prolongation of QT interval up to 10 mg/kg; format: toxicity, organism-based, Canis lupus familiaris; design: dose 10 mg/kg; conditions: dog, in vivo
# [17] = Oral bioavailability in rhesus monkey; format: ADME, organism-based, Macaca mulatta; conditions: in vivo; procedure, shortened: as §2
# [18] = biological target: T1, Nuclear receptor subfamily 1 group I member 2 (Homo sapiens, UniProt O75469); test: Activity at human PXR at 10 uM by reporter gene assay
# T1 sequence (O75469 whole entry): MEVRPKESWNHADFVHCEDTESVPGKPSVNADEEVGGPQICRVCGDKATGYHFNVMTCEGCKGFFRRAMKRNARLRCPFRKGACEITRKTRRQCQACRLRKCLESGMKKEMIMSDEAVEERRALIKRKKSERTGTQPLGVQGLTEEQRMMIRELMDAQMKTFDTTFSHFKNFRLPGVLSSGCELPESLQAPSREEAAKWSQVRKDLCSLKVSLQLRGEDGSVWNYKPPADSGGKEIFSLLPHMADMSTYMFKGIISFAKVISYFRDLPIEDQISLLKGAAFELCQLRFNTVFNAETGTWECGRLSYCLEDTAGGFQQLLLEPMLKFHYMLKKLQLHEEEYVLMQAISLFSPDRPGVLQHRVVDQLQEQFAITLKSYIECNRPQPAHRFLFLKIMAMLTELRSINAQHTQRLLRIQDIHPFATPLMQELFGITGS
# Homo sapiens = species on record: Homo sapiens; test: Inhibition of human DNA polymerase
# [19] = Metabolic stability in po dosed dog assessed as urinary excretion; format: ADME, organism-based, Canis lupus familiaris; conditions: urine, read-out: Stability
# [20] = Metabolic stability in po dosed rat assessed as urinary excretion; format: ADME, organism-based; conditions: urine, read-out: Stability
# Hepatocyte = test: Metabolic stability in human hepatocytes after 4 hrs by HPLC; format: ADME, cell-based
# Procedure, shortened: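 [3H]-labelled compound incubated 4 h with human hepatocytes. Analysis by HPLC with radiochromatographic detection.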
# [21] = Metabolic stability in po dosed rat assessed as biliary excretion; format: ADME, organism-based; conditions: bile, read-out: Stability
# [22] = AUC in rhesus monkey; format: ADME, organism-based, Macaca mulatta; conditions: plasma; procedure, shortened: as §2
# Cytochrome P450 3A4 = Cytochrome P450 3A4 (Homo sapiens, UniProt P08684); test: Inhibition of CYP3A4 in human liver microsomes; format: ADME, Microsome
# Chain of Cytochrome P450 3A4 (P08684 whole entry): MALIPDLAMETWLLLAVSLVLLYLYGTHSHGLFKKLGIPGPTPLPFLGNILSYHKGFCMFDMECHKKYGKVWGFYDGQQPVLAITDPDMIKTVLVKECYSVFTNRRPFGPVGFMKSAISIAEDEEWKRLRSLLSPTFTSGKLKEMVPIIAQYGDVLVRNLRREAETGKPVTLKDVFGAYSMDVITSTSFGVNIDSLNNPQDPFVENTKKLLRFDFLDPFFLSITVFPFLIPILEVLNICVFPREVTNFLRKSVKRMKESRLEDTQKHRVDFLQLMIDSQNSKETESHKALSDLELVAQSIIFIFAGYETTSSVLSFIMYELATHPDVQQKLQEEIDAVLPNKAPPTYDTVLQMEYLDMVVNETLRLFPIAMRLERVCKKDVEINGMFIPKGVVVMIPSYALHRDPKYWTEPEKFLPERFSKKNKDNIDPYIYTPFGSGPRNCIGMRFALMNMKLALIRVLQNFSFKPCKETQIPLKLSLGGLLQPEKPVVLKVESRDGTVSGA
# [23] = Protein binding in human plasma; format: ADME, cell-free; conditions: read-out: PPB (converted)
smiles,measurement,setting,value
COc1ccc2c(c1)CN(CCN(C)C)CCn1c-2c(C2CCCCC2)c2ccc(C(=O)O)cc21,pEC50,Hepatitis C virus,7.00
same,pIC50,[1],7.46
CN(C)CCN1Cc2ccccc2-c2c(C3CCCCC3)c3ccc(C(=O)O)cc3n2CC1=O,pEC50,Hepatitis C virus,6.59
same,pIC50,[1],6.96
CN(C)CC(=O)N1CCn2c(c(C3CCCCC3)c3ccc(C(=O)O)cc32)-c2ccc(F)cc2C1,fraction unbound,[2],0.02
same,CLint scaled,[3],16 mL/min/kg
same,CLint scaled,[4],13 mL/min/kg
same,clearance,[5],3 mL/min/kg
same,Kp at 6 h,[6],8
same,bioavailability,[7],48%
same,clearance,[8],12 mL/min/kg
same,AUC,[9],17.6 µM·h
same,CLint scaled,[10],8 mL/min/kg
same,pEC50,Hepatitis C virus,6.77
same,fraction unbound,[11],0.02
same,AUC,[12],4 µM·h
same,CLint scaled,[13],42 mL/min/kg
same,bioavailability,[14],83%
same,pIC50,[1],7.22
same,fraction unbound,[15],0.02
CN(C)CCN1CCn2c(c(C3CCCCC3)c3ccc(C(=O)O)cc32)-c2ccccc2C1,fraction unbound,[2],0.03
same,clearance,[16],22 mL/min/kg
same,Activity,Canis familiaris,Non-toxic
same,bioavailability,[17],57%
same,CLint scaled,[3],100 mL/min/kg
same,CLint scaled,[4],5 mL/min/kg
same,Activity,[18],Not Active
same,Activity,Homo sapiens,inactive
same,clearance,[5],2.5 mL/min/kg
same,Kp at 6 h,[6],16
same,bioavailability,[7],31%
same,clearance,[8],61 mL/min/kg
same,dose excreted,[19],< 1%
same,AUC,[9],23 µM·h
same,CLint scaled,[10],26 mL/min/kg
same,dose excreted,[20],1%
same,fraction unbound,[11],0.07
same,AUC,[12],4.2 µM·h
same,CLint scaled,[13],51 mL/min/kg
same,Stability,Hepatocyte,Stable
same,bioavailability,[14],74%
same,pIC50,[1],7.57
same,fraction unbound,[15],0.03
same,dose excreted,[21],4%
same,AUC,[22],2 µM·h
same,Activity,Cytochrome P450 3A4,Not Active
CN(C)CCN1Cc2ccccc2-c2c(C3CCCCC3)c3ccc(C(=O)O)cc3n2CCC1=O,pEC50,Hepatitis C virus,5.84
same,pIC50,[1],6.07
CN(C)CC(=O)N1CCn2c(c(C3CCCCC3)c3ccc(C(=O)O)cc32)-c2ccccc2C1,pEC50,Hepatitis C virus,6.66
same,pIC50,[1],6.89
CN(C)CC1Cn2c(c(C3CCCCC3)c3ccc(C(=O)O)cc32)-c2ccccc2N1C (racemic),pEC50,Hepatitis C virus,6.80
same,pIC50,[1],7.37
COc1ccc2c(c1)CN(C)CCn1c-2c(C2CCCCC2)c2ccc(C(=O)O)cc21,CLint scaled,[3],43 mL/min/kg
same,CLint scaled,[4],7 mL/min/kg
same,clearance,[5],2.9 mL/min/kg
same,bioavailability,[7],83%
same,clearance,[8],32 mL/min/kg
same,AUC,[9],18.7 µM·h
same,CLint scaled,[10],6 mL/min/kg
same,pEC50,Hepatitis C virus,6.54
same,AUC,[12],2.9 µM·h
same,CLint scaled,[13],16 mL/min/kg
same,bioavailability,[14],67%
same,pIC50,[1],7.26
CN(C)CCN1CCn2c(c(C3CCCCC3)c3ccc(C(=O)O)cc32)-c2ccccc21,pIC50,[1],7.55
CN(C)CCN1C(=O)Cn2c(c(C3CCCCC3)c3ccc(C(=O)O)cc32)-c2ccccc21,pEC50,Hepatitis C virus,6.39
same,pIC50,[1],6.89
COc1ccc2c(c1)N(CCN(C)C)CCCn1c-2c(C2CCCCC2)c2ccc(C(=O)O)cc21,pEC50,Hepatitis C virus,6.27
same,pIC50,[1],7.11
CN(C)CC1CN(C)c2ccccc2-c2c(C3CCCCC3)c3ccc(C(=O)O)cc3n21 (racemic),pEC50,Hepatitis C virus,4.87
same,pIC50,[1],5.72
CN1Cc2ccccc2-c2c(C3CCCCC3)c3ccc(C(=O)O)cc3n2CC1=O,pEC50,Hepatitis C virus,4.72
same,fraction unbound,[23],0.003
same,pIC50,[1],7.10
CN1CCn2c(c(C3CCCCC3)c3ccc(C(=O)O)cc32)-c2ccccc2C1,pEC50,Hepatitis C virus,6.05
same,pIC50,[1],6.77
CN(C)CC1Cn2c(c(C3CCCCC3)c3ccc(C(=O)O)cc32)-c2ccccc2CN1C (racemic),pEC50,Hepatitis C virus,6.85
same,pIC50,[1],7.46
CCN(CC)C1CCN(C(=O)Cn2c(-c3ccc(Cl)cc3)c(C3CCCCC3)c3ccc(C(=O)O)cc32)CC1,bioavailability,[7],10%
same,pEC50,Hepatitis C virus,6.74
same,AUC,[12],0.2 µM·h
same,pIC50,[1],7.32
CN(C)C(=O)Cn1c(-c2ccccc2)c(C2CCCCC2)c2ccc(C(=O)O)cc21,fraction unbound,[23],0.029
same,pIC50,[1],6.37

# Reference: ChEMBL document CHEMBL1143361, “Tetracyclic indole inhibitors of hepatitis C virus NS5B-polymerase” (Bioorg Med Chem Lett, 2009)
